# What was measured:
# [1] = tested on: Human immunodeficiency virus; assay: Antiviral activity against HIV with reverse transcriptase K103N/Y181C double mutant infected in human MT2 cells assessed as inhibition of viral replication measuring p24 level after 3 days in presence of 10% fetal bovine serum; type: functional; details: Human immunodeficiency virus 1, MT2, Serum, 72 h; read-out: CIC95
# Procedure, shortened: (§1)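 Multiple-cycle replication (Spread) assay in MT2 cells with H9IIIB-background mutant virus. Cells were infected overnight at moi ≈ 0.01 without compound, washed, then cultured 3 days across a range of compound concentrations in medium with 10% FBS. p24 was measured in supernatants. CIC95 is the lowest concentration inhibiting replication by ≥95%, reported as the geometric mean of ≥2 determinations.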
# [2] = Volume of distribution in Sprague-Dawley rat at 2 mg/kg, iv; type: ADME, organism-based; design: dose 2 mg/kg, route intravenous; details: in vivo
# Rattus norvegicus = assay: AUC in Sprague-Dawley rat at 2 mg/kg, iv; type: ADME, organism-based, Plasma; design: dose 2 mg/kg, route intravenous; details: in vivo
# [3] = tested on: Human immunodeficiency virus; assay: Antiviral activity against wild type HIV H9-3B infected in human MT2 cells assessed as inhibition of viral replication measuring p24 level after 3 days in presence of 50% normal human serum; type: functional; details: Human immunodeficiency virus 1, H9-3B, 72 h, read-out: CIC95
# Procedure, shortened: (§2)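 Multiple-cycle spread assay in MT2 cells with wild-type H9IIIB virus. Cells were infected overnight at moi ≈ 0.01 without compound, washed, then cultured 3 days across varying compound concentrations in RPMI 1640 with 10% FBS or 50% NHS. p24 was measured in supernatants. CIC95 is the lowest concentration inhibiting replication ≥95%, as the geometric mean of ≥2 determinations.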
# [4] = tested on: Human immunodeficiency virus; assay: Antiviral activity against HIV with reverse transcriptase K103N mutant infected in human MT2 cells assessed as inhibition of viral replication measuring p24 level after 3 days in presence of 10% fetal bovine serum; type: functional; details: Human immunodeficiency virus 1, MT2, Serum, 72 h; read-out: CIC95; procedure, shortened: as §1
# [5] = Inhibition of RNA-dependent DNA polymerase activity of wild type HIV reverse transcriptase assessed as BrdU incorporation by standard ECL assay; design: species or system Human immunodeficiency virus
# Procedure, shortened: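 Purified recombinant wild-type RT polymerase activity was measured using a 500-nt heteropolymeric RNA template and a biotinylated DNA primer. BrdU incorporation was detected with a ruthenylated anti-BrdU antibody by electrochemiluminescence. Ki is the geometric mean of at least two determinations, each within 25% of the mean.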
# [6] = Clearance in Sprague-Dawley rat at 2 mg/kg, iv; type: ADME, organism-based; design: dose 2 mg/kg, route intravenous; details: in vivo
# [7] = tested on: Human immunodeficiency virus; assay: Antiviral activity against HIV with reverse transcriptase Y181C mutant infected in human MT2 cells assessed as inhibition of viral replication measuring p24 level after 3 days in presence of 10% fetal bovine serum; type: functional; details: Human immunodeficiency virus 1, MT2, Serum, 72 h; read-out: CIC95; procedure, shortened: as §1
# [8] = tested on: Human immunodeficiency virus; assay: Antiviral activity against wild type HIV H9-3B infected in human MT2 cells assessed as inhibition of viral replication measuring p24 level after 3 days in presence of 10% fetal bovine serum; type: functional; details: Human immunodeficiency virus 1, MT2, Serum; read-out: CIC95; procedure, shortened: as §2
# [9] = Half life in Sprague-Dawley rat at 2 mg/kg, iv; type: ADME, organism-based; design: dose 2 mg/kg, route intravenous; details: in vivo
# [10] = target: Human immunodeficiency virus type 1 reverse transcriptase (Human immunodeficiency virus 1, UniProt Q72547, K103N); assay: Inhibition of RNA-dependent DNA polymerase activity of recombinant HIV reverse transcriptase K103N mutant assessed as BrdU incorporation by standard ECL assay
Structure (SMILES),IC95 [1],Vd [2],AUC (Rattus norvegicus),IC95 [3],IC95 [4],Ki [5],clearance [6],IC95 [7],IC95 [8],half-life [9],Ki [10]
N#Cc1cc(Cl)cc(Oc2cc(OCc3n[nH]c4ncccc34)cc(Cl)c2Cl)c1,277 nM,1.8 L/kg,3.5 µM,103 nM,34 nM,2.7 nM,5.5 mL/min/kg,31 nM,18 nM,9.4 h,4.6 nM
N#Cc1cc(Cl)cc(Oc2cc(OCc3noc4nc(C5=NCCN5)ccc34)ccc2Cl)c1,,,,309 nM,309 nM,2.3 nM,,,309 nM,,6.3 nM
N#Cc1cc(Cl)cc(Oc2cc(F)cc(OCc3n[nH]c4nc(N)ccc34)c2)c1,,,,103 nM,309 nM,2 nM,,,< 3.8 nM,,3.3 nM
N#Cc1cc(Cl)cc(Oc2ccc(F)c(OCc3n[nH]c4ncccc34)c2)c1,,,,> 8300 nM,> 8300 nM,47 nM,,,3770 nM,,350 nM
N#Cc1cc(Cl)cc(Oc2cc(F)c(Cl)c(OCc3n[nH]c4ncccc34)c2)c1,93 nM,,,103 nM,11 nM,5.2 nM,,31 nM,11 nM,,0.8 nM
N#Cc1cc(Cl)cc(Oc2cc(OCc3noc4nc(N)ccc34)cc(F)c2Cl)c1,833 nM,5.1 L/kg,0.4 µM,103 nM,103 nM,0.2 nM,44.9 mL/min/kg,31 nM,11 nM,1.9 h,0.8 nM
N#Cc1cc(Cl)cc(Oc2cc(F)c(Cl)c(OCc3n[nH]c4nc(N)ccc34)c2)c1,,,,> 8330 nM,> 8330 nM,120 nM,,,2780 nM,,> 910 nM
N#Cc1cc(Cl)cc(Oc2cc(OCc3noc4nc(N5CCOCC5)ccc34)ccc2Cl)c1,,,,956 nM,926 nM,1.8 nM,,,103 nM,,8.6 nM
N#Cc1cc(Cl)cc(Oc2cc(OCc3noc4nc(-n5ccnc5)ccc34)ccc2Cl)c1,833 nM,2.2 L/kg,0.7 µM,309 nM,103 nM,0.2 nM,26.9 mL/min/kg,278 nM,33 nM,1.7 h,0.8 nM
